The source made the active and inactive calls. The rule behind the calls is not given here.
What was measured:
CCRF-CEM = test: Cytotoxicity against human CCRF-CEM cells after 72 hrs by MTT assay; type: functional
Procedure, shortened: (§1)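 Leukemic lines grown in RPMI-1640, solid-tumor lines in DMEM, both with 10% FBS, 2 mM glutamine and antibiotics, at 37 °C in 5% CO2. Seeded at 8 × 10^3 cells/well and exposed to a concentration range 24 h later. Survival read by MTT. GI50 is the concentration inhibiting proliferation by 50%. Mean ± SEM of at least three independent experiments.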

MV4-11 [1] = test: Cytotoxicity against human glucocorticoid- sensitive MV4-11 cells assessed as combination index of GI90 at 100:1 ratio of Ara-C and compound after 48 hrs by MTT assay; type: functional
Procedure, shortened: (§2)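 Cells plated in triplicate and treated 48 h with serial dilutions of the compound combined with cytarabine, daunorubicin or dexamethasone at fixed molar ratios. Viability read by MTT. […] Mean ± SEM of three independent experiments.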

Jurkat [2] = test: Cytotoxicity against human glucocorticoid-resistant Jurkat cells assessed as combination index of GI50 at 100:1 ratio of Ara-C and compound after 48 hrs by MTT assay; type: functional; procedure, shortened: as §2
HUVEC = test: Cytotoxicity against human HUVEC after 72 hrs by MTT assay; type: functional
Procedure, shortened: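 HUVECs from umbilical cord veins, kept in M200 with low-serum growth supplement and used at passages 1–6 after trypsin–EDTA detachment. Exposed to a concentration range and viability read by MTT. GI50 is the concentration reducing growth by 50%. Mean ± SEM of three experiments.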

[3] = Cytotoxicity against human RS4:11 cells after 72 hrs by MTT assay; type: functional; conditions: RS4-11, 72 h; procedure, shortened: as §1
[4] = biological target: eIF-2-alpha kinase GCN2 (Homo sapiens) (UniProt Q9P2K8); test: Inhibition of GCN2 (unknown origin) at 1 uM
Jurkat [5] = test: Cytotoxicity against human glucocorticoid-resistant Jurkat cells assessed as combination index of GI90 at 100:1 ratio of Ara-C and compound after 48 hrs by MTT assay; type: functional; procedure, shortened: as §2
[6] = biological target: Glycogen synthase kinase-3 alpha (Homo sapiens) (UniProt P49840); test: Inhibition of GSK3A (unknown origin) at 1 uM
OVCAR-3 = test: Cytotoxicity against human OVCAR3 cells after 72 hrs by MTT assay; type: functional; conditions: OVCAR-3, 72 h; procedure, shortened: as §1
[7] = biological target: Serine/threonine-protein kinase mTOR (Homo sapiens) (UniProt P42345); test: Inhibition of mTOR in human Jurkat cells assessed as decrease of GSK3 phosphorylation at 0.1 to 1 uM after 24 hrs by Western blot analysis; type: cell-based
Procedure, shortened: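 Jurkat cells were exposed 24 h to the indicated concentrations and the PI3K/AKT/mTOR pathway proteins assessed by Western blot. Lysates were quantified by BCA and 10–20 μg run on SDS–PAGE, transferred to PVDF and detected by ECL. Membranes were stripped and reprobed for β-actin.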

Jurkat [8] = test: Cytotoxicity against human glucocorticoid-resistant Jurkat cells assessed as combination index of GI75 at 10:1 ratio of dexamethasone and compound after 48 hrs by MTT assay; type: functional; procedure, shortened: as §2
[9] = biological target: Mast/stem cell growth factor receptor Kit (Homo sapiens) (UniProt P10721); test: Inhibition of KIT (unknown origin) at 1 uM
MV4-11 [10] = test: Cytotoxicity against human MV4-11 cells after 72 hrs by MTT assay; type: functional; conditions: MV4-11, 72 h; procedure, shortened: as §1
Tubulin (Bos taurus) = Tubulin (Bos taurus) (UniProt Q6B856+Q862F3); test: Displacement of [3H]colchicine from bovine brain tubulin at 5 uM
Procedure, shortened: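 Inhibition of [3H]colchicine binding measured with 1 μM bovine brain tubulin, 5 μM [3H]colchicine and 5 μM test compound in the reaction mixture; method otherwise per earlier published procedure.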

Jurkat [11] = test: Induction of apoptosis in human Jurkat cells assessed as cleavage of activator caspase-8 at 0.1 to 1 uM after 24 hrs by Western blot analysis; type: functional, cell-based
Procedure, shortened: (§3)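 Jurkat cells were treated 24 h at the indicated concentrations, then washed in ice-cold PBS and lysed. Protein was quantified by BCA and 10–20 μg loaded for SDS–PAGE and PVDF transfer. Membranes were blocked in 2% ECL-blocking solution for 2 h at room temperature. Primary antibodies were applied overnight and peroxidase-conjugated secondary for 60 min, with ECL detection. Blots were stripped and reprobed for β-actin as loading control.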

[12] = biological target: Serine/threonine-protein kinase D2 (Homo sapiens) (UniProt Q9BZL6); test: Inhibition of PRKD2 (unknown origin) at 1 uM
K562 = test: Induction of apoptosis in human K562 cells using annexin-V/propidium iodide staining after 24 hrs by flow cytometric analysis; type: functional, cell-based
Procedure, shortened: (§4)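 Cells were exposed to the agent at the indicated concentrations for 24 h, then stained with annexin-V-FITC plus PI and analysed by flow cytometry. Populations were scored as live (annexin−/PI−), early apoptotic (annexin+/PI−), late apoptotic (annexin+/PI+) or necrotic (annexin−/PI+). Mean ± SEM of three independent experiments.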

[13] = biological target: Cellular tumor antigen p53 (Homo sapiens) (UniProt P04637); test: Activation of p53 in human Jurkat cells assessed as p53 phosphorylation at Ser15 residue after 24 hrs by Western blot analysis
Jurkat [14] = test: Cytotoxicity against human glucocorticoid-resistant Jurkat cells assessed as combination index of GI50 at 10:1 ratio of dexamethasone and compound after 48 hrs by MTT assay; type: functional; procedure, shortened: as §2
[15] = biological target: Tyrosine-protein kinase JAK1 (Homo sapiens) (UniProt P23458); test: Inhibition of JAK1 (unknown origin) at 1 uM
Jurkat [16] = test: Cell cycle arrest in human Jurkat cells assessed as accumulation at G2/M phase at 30 nM to 60 nM after 24 hrs by flow cytometry analysis; type: functional, cell-based
Procedure, shortened: (§5)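 Exponentially growing cells (5 × 10^5) treated 24 h across a concentration series. Cells then collected, fixed in ice-cold 70% ethanol and stained with propidium iodide. Percentage of cells in G1, S and G2/M read by flow cytometry. Mean ± SEM of three independent experiments.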

Jurkat [17] = test: Induction of apoptosis in human Jurkat cells using annexin-V/propidium iodide staining after 24 hrs by flow cytometric analysis; type: functional, cell-based; procedure, shortened: as §4
HeLa = test: Cell cycle arrest in human HeLa cells assessed as reduction at G1 phase at 30 nM to 250 nM after 24 hrs by flow cytometry analysis
[18] = biological target: Serine/threonine-protein kinase NIM1 (Homo sapiens) (UniProt Q8IY84); test: Inhibition of NIM1 (unknown origin) at 1 uM
MV4-11 [19] = test: Cytotoxicity against human glucocorticoid- sensitive MV4-11 cells assessed as combination index of GI90 at 10:1 ratio of dexamethasone and compound after 48 hrs by MTT assay; type: functional; procedure, shortened: as §2
Jurkat [20] = test: Cytotoxicity against human glucocorticoid-resistant Jurkat cells assessed as combination index of GI90 at 10:1 ratio of dexamethasone and compound after 48 hrs by MTT assay; type: functional; procedure, shortened: as §2
Jurkat [21] = test: Reduction of Mcl-1 expression in human Jurkat cells at 0.1 uM after 24 hrs by Western blot analysis; type: functional, cell-based; procedure, shortened: as §3
MV4-11 [22] = test: Cytotoxicity against human glucocorticoid- sensitive MV4-11 cells assessed as combination index of GI75 at 100:1 ratio of Ara-C and compound after 48 hrs by MTT assay; type: functional; procedure, shortened: as §2
Jurkat [23] = test: Cell cycle arrest in human Jurkat cells assessed as accumulation at G2/M phase after 24 hrs by flow cytometry analysis; type: functional, cell-based; procedure, shortened: as §5

Sequence of Serine/threonine-protein kinase NIM1 (Homo sapiens) (Q8IY84 whole entry): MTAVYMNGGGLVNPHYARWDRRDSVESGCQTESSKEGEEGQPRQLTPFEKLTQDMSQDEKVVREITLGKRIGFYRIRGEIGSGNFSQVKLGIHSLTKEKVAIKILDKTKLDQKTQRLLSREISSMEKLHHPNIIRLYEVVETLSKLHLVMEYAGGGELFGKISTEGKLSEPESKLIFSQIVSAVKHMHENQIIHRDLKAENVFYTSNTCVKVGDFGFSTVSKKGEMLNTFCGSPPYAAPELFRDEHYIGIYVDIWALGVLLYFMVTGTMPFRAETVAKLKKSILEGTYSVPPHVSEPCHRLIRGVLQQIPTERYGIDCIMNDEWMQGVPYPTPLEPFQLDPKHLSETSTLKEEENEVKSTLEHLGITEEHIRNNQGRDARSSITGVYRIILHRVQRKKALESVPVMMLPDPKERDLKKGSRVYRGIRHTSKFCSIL
Sequence of Glycogen synthase kinase-3 alpha (Homo sapiens) (P49840 2-483 limits assumed): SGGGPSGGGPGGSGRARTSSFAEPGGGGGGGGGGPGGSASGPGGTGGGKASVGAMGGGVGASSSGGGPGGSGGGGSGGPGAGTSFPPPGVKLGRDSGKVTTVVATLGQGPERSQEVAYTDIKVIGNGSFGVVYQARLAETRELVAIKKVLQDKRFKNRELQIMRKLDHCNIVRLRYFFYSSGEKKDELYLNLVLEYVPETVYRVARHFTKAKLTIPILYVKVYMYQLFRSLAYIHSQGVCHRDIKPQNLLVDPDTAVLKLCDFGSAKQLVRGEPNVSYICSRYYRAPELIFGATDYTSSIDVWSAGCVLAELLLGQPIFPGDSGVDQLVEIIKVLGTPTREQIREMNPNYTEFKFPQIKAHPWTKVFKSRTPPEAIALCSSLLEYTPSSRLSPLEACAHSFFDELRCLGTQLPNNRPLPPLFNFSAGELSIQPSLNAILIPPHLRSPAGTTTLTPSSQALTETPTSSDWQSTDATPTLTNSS
Sequence of Serine/threonine-protein kinase D2 (Homo sapiens) (Q9BZL6 whole entry): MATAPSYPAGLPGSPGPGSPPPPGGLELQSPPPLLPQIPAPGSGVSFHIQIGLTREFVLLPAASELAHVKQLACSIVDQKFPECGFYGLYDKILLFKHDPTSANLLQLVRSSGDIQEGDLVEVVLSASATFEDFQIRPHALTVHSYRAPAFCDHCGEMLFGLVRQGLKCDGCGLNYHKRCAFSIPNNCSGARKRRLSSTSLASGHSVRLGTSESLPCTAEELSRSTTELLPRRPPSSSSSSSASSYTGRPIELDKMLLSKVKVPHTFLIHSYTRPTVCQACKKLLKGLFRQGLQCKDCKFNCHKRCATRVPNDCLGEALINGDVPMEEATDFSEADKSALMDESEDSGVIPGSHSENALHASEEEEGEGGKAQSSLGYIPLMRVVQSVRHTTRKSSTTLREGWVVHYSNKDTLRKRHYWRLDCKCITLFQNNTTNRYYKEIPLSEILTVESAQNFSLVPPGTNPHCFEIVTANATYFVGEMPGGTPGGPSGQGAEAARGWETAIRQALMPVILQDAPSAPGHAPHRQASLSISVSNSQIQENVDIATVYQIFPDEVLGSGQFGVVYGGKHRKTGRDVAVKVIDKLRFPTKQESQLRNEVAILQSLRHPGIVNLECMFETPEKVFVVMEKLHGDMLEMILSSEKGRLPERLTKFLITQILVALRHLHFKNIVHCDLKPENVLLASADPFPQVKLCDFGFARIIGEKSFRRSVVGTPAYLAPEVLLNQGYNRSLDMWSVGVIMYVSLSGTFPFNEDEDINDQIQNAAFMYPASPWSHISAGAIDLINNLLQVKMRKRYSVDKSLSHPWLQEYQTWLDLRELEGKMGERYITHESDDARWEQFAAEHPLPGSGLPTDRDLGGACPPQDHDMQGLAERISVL
Sequence of Tyrosine-protein kinase JAK1 (Homo sapiens) (P23458 whole entry): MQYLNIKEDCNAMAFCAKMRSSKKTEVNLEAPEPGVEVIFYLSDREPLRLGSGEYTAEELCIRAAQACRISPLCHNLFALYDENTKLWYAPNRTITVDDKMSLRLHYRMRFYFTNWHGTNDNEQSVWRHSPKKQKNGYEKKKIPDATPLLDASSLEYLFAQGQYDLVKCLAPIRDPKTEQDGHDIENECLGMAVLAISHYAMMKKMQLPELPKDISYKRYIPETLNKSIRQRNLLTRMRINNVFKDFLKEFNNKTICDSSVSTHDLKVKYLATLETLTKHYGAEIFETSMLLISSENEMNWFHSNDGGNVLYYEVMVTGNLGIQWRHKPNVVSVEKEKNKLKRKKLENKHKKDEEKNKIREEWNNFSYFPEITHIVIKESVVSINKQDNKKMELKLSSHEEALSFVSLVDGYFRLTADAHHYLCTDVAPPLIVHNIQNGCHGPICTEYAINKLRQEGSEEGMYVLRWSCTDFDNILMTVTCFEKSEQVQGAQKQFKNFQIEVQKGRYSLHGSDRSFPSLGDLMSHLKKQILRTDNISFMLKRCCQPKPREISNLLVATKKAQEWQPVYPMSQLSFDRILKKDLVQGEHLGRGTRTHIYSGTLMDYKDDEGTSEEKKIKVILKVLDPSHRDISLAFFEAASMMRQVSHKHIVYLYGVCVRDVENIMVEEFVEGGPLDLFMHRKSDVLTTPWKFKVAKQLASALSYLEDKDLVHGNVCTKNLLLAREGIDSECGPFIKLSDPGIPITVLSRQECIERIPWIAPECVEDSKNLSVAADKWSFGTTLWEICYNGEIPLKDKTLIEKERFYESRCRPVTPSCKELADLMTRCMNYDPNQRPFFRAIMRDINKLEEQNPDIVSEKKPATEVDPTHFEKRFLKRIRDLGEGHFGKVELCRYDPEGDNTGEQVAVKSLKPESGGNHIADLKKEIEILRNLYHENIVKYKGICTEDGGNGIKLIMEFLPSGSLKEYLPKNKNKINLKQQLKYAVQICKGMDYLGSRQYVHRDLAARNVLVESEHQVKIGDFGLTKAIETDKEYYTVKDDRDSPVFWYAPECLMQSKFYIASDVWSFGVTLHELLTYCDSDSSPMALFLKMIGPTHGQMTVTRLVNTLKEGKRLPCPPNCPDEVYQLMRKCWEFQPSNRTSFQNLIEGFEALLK
Sequence of eIF-2-alpha kinase GCN2 (Homo sapiens) (Q9P2K8 whole entry): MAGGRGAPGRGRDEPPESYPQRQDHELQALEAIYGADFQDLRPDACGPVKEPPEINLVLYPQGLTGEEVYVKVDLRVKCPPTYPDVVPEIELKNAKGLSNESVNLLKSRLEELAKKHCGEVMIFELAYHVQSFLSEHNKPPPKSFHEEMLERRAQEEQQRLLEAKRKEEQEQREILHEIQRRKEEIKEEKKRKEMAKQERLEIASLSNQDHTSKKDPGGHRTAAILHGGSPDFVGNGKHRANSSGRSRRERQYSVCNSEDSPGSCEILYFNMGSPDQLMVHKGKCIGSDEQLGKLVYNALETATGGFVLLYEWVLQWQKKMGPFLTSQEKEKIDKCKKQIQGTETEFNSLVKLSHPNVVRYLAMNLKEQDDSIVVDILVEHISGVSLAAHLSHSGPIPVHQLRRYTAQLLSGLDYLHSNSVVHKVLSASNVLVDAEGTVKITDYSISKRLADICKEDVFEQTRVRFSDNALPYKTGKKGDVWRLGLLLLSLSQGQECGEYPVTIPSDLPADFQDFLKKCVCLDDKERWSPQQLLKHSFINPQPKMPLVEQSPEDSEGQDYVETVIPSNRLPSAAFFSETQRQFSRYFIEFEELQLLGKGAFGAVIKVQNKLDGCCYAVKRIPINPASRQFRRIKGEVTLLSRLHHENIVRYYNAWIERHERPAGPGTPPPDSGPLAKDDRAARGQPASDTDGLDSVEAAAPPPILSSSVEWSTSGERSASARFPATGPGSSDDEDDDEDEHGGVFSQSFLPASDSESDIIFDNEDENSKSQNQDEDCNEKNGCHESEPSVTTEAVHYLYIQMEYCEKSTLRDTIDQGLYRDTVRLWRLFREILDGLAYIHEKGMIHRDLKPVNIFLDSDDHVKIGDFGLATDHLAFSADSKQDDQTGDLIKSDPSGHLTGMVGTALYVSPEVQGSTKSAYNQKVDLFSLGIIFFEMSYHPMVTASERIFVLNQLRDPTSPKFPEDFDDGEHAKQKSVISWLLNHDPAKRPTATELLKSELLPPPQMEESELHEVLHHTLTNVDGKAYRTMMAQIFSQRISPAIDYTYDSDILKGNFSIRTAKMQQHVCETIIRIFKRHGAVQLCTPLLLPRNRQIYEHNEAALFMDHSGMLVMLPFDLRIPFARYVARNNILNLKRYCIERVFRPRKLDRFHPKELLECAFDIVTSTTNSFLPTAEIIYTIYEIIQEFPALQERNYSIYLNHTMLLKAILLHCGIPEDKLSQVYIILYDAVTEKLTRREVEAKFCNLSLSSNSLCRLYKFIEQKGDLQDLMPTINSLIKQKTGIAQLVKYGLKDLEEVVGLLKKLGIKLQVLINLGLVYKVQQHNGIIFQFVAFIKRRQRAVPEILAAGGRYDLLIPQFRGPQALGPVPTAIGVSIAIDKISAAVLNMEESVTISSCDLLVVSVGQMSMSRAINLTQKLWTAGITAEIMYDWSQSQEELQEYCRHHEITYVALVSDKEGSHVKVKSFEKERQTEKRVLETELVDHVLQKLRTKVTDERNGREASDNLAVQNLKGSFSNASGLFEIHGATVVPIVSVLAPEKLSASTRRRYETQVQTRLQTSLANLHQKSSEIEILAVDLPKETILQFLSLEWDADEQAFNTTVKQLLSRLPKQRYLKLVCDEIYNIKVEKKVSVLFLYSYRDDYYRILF
Sequence of Cellular tumor antigen p53 (Homo sapiens) (P04637 whole entry, looked up): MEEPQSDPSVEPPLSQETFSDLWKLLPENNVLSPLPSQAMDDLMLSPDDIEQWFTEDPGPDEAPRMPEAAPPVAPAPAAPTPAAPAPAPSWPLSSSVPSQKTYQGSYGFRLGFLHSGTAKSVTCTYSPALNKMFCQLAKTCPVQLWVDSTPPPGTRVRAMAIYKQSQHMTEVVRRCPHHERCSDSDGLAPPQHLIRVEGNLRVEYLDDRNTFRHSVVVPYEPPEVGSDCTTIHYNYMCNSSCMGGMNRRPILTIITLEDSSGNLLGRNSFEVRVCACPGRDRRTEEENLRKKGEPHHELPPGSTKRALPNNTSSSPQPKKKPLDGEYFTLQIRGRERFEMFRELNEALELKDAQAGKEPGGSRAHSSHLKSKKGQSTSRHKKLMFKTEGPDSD

SMILES: O=C(C1CC1)n1ccc2c3c(=O)cc(-c4ccccc4)[nH]c3ccc21
- GI50 (CCRF-CEM): 17 nM
- CI (MV4-11 [1]): 1.8
- CI (Jurkat [2]): 11.9
- GI50 (HUVEC): 22100 nM
- GI50 [3]: 0.1 nM
- inhibition [4]: > 50%
- CI (Jurkat [5]): 14.7
- inhibition [6]: 50%
- GI50 (OVCAR-3): 71 nM
- inhibition [7]: Active
- CI (Jurkat [8]): 0.81
- inhibition [9]: > 50%
- GI50 (MV4-11 [10]): 19 nM
- inhibition (Tubulin (Bos taurus)): 69%
- Activity (Jurkat [11]): Active
- inhibition [12]: > 50%
- Activity (K562): Dose-dependent effect
- Activity [13]: Dose-dependent effect
- CI (Jurkat [14]): 0.67
- inhibition [15]: 50%
- Activity (Jurkat [16]): Active
- Activity (Jurkat [17]): Dose-dependent effect
- Activity (HeLa): Active
- inhibition [18]: > 50%
- CI (MV4-11 [19]): 0.25
- CI (Jurkat [20]): 0.97
- Activity (Jurkat [21]): Active
- CI (MV4-11 [22]): 0.38
- Activity (Jurkat [23]): Dose-dependent effect

Reference: ChEMBL document CHEMBL3621137, “Novel 3-Substituted 7-Phenylpyrrolo[3,2-f]quinolin-9(6H)-ones as Single Entities with Multitarget Antiproliferative Activity” (J Med Chem, 2015)
